pIC50: −log10 of the molar value.
What was measured:
[1] = test system: PC-3; test: Growth inhibition of human PC3 cells; type: functional
[2] = Growth inhibition of human […] cells; type: functional
[3] = biological target: cGMP-specific 3',5'-cyclic phosphodiesterase (Homo sapiens) (UniProt O76074); test: Inhibition of human PDE5 at 10 uM
[4] = test system: ACHN; test: Growth inhibition of human ACHN cells; type: functional
[5] = test system: MCF7; test: Growth inhibition of human MCF7 cells; type: functional
[6] = test system: K562; test: Growth inhibition of human K562 cells; type: functional
[7] = test system: T47D; test: Growth inhibition of human T47D cells; type: functional
[8] = test system: NCI-H23; test: Growth inhibition of human NCI-H23 cells; type: functional
[9] = biological target: Phosphodiesterase 4 (Homo sapiens) (UniProt P27815+Q08499+Q07343+Q08493); test: Inhibition of human PDE4 at 10 uM; type: protein assay
[10] = test system: A549; test: Growth inhibition of human A549 cells; type: functional
[11] = test system: OVCAR-5; test: Growth inhibition of human OVCAR5 cells; type: functional
[12] = test system: MOLT-4; test: Growth inhibition of human MOLT4 cells; type: functional
[13] = test system: RXF 393; test: Growth inhibition of human RXF393 cells; type: functional
[14] = test system: LOX IMVI; test: Growth inhibition of human LOXIMVI cells; type: functional
[15] = test system: SF-268; test: Growth inhibition of human SF268 cells; type: functional
[16] = test system: UACC-257; test: Growth inhibition of human UACC257 cells; type: functional
[17] = test system: 786-0; test: Growth inhibition of human 786-0 cells; type: functional
[18] = test system: OVCAR-8; test: Growth inhibition of human OVCAR8 cells; type: functional
[19] = test system: TK-10; test: Growth inhibition of human TK10 cells; type: functional
[20] = test system: A498; test: Growth inhibition of human A498 cells; type: functional
[21] = test system: UO-31; test: Growth inhibition of human UO31 cells; type: functional
[22] = test system: HCT-15; test: Growth inhibition of human HCT15 cells; type: functional
[23] = test system: SF-539; test: Growth inhibition of human SF539 cells; type: functional
[24] = test system: M14; test: Growth inhibition of human M14 cells; type: functional
[25] = test system: MDA-MB-435; test: Growth inhibition of human MDA-MB-435 cells; type: functional
[26] = test system: SK-OV-3; test: Growth inhibition of human SKOV3 cells; type: functional
[27] = test system: NCI-H322M; test: Growth inhibition of human NCI-H322M cells; type: functional
[28] = biological target: Insulin-like growth factor 1 receptor (Homo sapiens) (UniProt P08069); test: Inhibition of tyrosine phosphorylation of IGF1R in human Hep3B cells assessed as decrease of phosphorylated IGF1R level after 12 hrs by Western blotting; type: cell-based; conditions: Hep 3B2
Method in brief: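 Hep3B cells were exposed to a range of concentrations for 12 h at 37 C, with DMSO as vehicle control. They were lysed in Tris-HCl pH 7.9 buffer containing Triton X-100, SDS, NaF, orthovanadate and protease inhibitors, then centrifuged. Lysates were immunoblotted with anti-pY1135/1136-IGF-1R, and IGF-1R β-subunit served as loading control.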

[29] = biological target: Tyrosine-protein kinase Yes (Homo sapiens) (UniProt P07947); test: Inhibition of human YES1 at 10 uM
[30] = test system: OVCAR-4; test: Growth inhibition of human OVCAR4 cells; type: functional
[31] = test system: UACC-62; test: Growth inhibition of human UACC62 cells; type: functional
[32] = test system: NCI-H522; test: Growth inhibition of human NCI-H522 cells; type: functional
[33] = test system: CCRF-CEM; test: Growth inhibition of human CCRF-CEM cells; type: functional
[34] = test system: NCI-H460; test: Cytotoxicity against human H460 cells after 48 hrs by MTT assay; type: functional, cell-based; conditions: NCI-H460, 48 h
Method in brief: (§1)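 Cells exposed to a range of compound concentrations for 48 h, washed once with PBS, then incubated with MTT for 2 h. Formazan dissolved in DMSO and absorbance read at 570 nm. IC50 taken as the concentration giving 50% inhibition of proliferation.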

[35] = test system: HOP-62; test: Growth inhibition of human HOP62 cells; type: functional
[36] = test system: BT-549; test: Growth inhibition of human BT549 cells; type: functional
[37] = test system: HT-29; test: Growth inhibition of human HT-29 cells; type: functional
[38] = test system: HL-60; test: Cytotoxicity against human HL60 cells after 48 hrs by MTT assay; type: functional, cell-based; conditions: HL-60, 48 h; method in brief: as §1
[39] = test system: HOP-92; test: Growth inhibition of human HOP92 cells; type: functional
[40] = test system: IGROV-1; test: Growth inhibition of human IGROV1 cells; type: functional
[41] = test system: HCT-116; test: Cytotoxicity against human HCT116 cells after 48 hrs by MTT assay; type: functional, cell-based; conditions: HCT-116, 48 h; method in brief: as §1
[42] = read-out: pLC50 (the source's name) (converted)

Sequence of Tyrosine-protein kinase Yes (Homo sapiens) (P07947 2-543 limits assumed): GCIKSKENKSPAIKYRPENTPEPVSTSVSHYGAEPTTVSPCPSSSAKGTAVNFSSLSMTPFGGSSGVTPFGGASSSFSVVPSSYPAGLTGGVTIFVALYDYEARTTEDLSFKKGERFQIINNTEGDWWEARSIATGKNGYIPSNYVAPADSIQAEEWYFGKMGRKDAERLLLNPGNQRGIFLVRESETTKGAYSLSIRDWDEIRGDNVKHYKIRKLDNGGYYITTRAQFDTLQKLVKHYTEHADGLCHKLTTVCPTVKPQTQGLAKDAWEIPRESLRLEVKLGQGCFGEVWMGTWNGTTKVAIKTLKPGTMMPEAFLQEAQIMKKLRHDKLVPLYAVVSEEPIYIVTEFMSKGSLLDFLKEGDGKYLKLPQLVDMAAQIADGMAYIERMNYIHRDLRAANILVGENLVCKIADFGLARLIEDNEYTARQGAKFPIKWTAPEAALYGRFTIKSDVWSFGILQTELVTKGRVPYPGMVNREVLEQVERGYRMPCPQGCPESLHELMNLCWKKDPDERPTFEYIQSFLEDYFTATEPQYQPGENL
Sequence of Insulin-like growth factor 1 receptor (Homo sapiens) (P08069 31-736 limits assumed): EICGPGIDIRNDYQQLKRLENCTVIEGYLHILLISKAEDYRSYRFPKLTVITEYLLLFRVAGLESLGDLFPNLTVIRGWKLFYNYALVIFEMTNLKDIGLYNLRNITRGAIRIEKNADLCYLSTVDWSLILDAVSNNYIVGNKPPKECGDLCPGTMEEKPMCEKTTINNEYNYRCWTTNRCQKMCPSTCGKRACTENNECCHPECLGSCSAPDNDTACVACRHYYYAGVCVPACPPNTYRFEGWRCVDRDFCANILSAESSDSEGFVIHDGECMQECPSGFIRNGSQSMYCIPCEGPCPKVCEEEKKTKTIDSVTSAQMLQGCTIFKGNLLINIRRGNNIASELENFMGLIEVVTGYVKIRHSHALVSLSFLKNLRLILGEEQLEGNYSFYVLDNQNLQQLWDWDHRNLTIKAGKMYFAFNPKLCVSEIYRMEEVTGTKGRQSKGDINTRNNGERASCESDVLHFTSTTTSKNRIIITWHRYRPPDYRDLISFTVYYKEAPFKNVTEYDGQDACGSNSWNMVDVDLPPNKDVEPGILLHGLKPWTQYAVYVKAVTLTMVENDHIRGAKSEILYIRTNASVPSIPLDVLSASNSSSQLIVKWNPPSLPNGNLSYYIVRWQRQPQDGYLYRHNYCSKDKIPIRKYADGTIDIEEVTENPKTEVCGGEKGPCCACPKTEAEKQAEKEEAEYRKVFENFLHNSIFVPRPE
Sequence of Insulin-like growth factor 1 receptor (Homo sapiens) (P08069 741-1367 limits assumed): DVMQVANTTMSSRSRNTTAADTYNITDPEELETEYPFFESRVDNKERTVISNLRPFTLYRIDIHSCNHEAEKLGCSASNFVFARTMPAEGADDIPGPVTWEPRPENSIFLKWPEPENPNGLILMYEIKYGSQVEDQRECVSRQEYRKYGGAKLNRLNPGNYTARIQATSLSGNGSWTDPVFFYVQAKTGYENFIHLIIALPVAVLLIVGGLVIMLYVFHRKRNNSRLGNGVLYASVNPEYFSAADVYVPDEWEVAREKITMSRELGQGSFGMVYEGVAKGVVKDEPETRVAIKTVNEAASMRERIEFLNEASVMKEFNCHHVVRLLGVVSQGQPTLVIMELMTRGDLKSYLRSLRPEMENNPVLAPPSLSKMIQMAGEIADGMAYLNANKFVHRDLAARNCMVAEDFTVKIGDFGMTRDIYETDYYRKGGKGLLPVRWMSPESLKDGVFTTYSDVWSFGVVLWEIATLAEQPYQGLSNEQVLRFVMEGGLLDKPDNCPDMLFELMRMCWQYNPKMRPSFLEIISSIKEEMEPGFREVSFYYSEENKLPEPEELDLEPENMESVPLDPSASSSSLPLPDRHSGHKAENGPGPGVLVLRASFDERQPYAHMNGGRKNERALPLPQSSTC

SMILES: COc1ccc2[nH]c(-c3cccc(F)c3)cc(=O)c2c1O
- GI50 [1]: 0.0324 µM
- CC50 [1, 42]: 70.8 µM
- TGI ([1]; read-out: pTGI (converted)): 15.5 µM
- GI50 [2]: 0.0331 µM
- CC50 [2, 42]: > 100 µM
- TGI ([2]; read-out: pTGI (converted)): 16.2 µM
- inhibition [3]: 57%
- GI50 [4]: 0.0977 µM
- CC50 [4, 42]: > 100 µM
- TGI ([4]; read-out: pTGI (converted)): 33.9 µM
- GI50 [5]: 0.0302 µM
- CC50 [5, 42]: > 100 µM
- TGI ([5]; read-out: pTGI): > 100 µM
- GI50 [6]: 0.024 µM
- CC50 [6, 42]: > 100 µM
- TGI ([6]; read-out: pTGI (converted)): 0.204 µM
- GI50 [7]: 0.0282 µM
- CC50 [7, 42]: 87.1 µM
- GI50 [8]: 0.0347 µM
- CC50 [8, 42]: > 100 µM
- TGI ([8]; read-out: pTGI (converted)): 13.8 µM
- inhibition [9]: 55%
- GI50 [10]: 0.0417 µM
- CC50 [10, 42]: 93.3 µM
- TGI ([10]; read-out: pTGI (converted)): 14.8 µM
- CC50 [11, 42]: 46.8 µM
- TGI ([11]; read-out: pTGI (converted)): 15.8 µM
- GI50 [12]: 0.0479 µM
- CC50 [12, 42]: > 100 µM
- TGI ([12]; read-out: pTGI (converted)): 19.1 µM
- GI50 [13]: 0.0174 µM
- CC50 [13, 42]: 56.2 µM
- TGI ([13]; read-out: pTGI (converted)): 0.0457 µM
- GI50 [14]: 0.0912 µM
- CC50 [14, 42]: > 100 µM
- TGI ([14]; read-out: pTGI (converted)): 57.5 µM
- GI50 [15]: 0.0617 µM
- CC50 [15, 42]: 89.1 µM
- TGI ([15]; read-out: pTGI (converted)): 15.5 µM
- GI50 [16]: 0.0339 µM
- CC50 [16, 42]: > 100 µM
- TGI ([16]; read-out: pTGI): > 100 µM
- GI50 [17]: 0.0501 µM
- CC50 [17, 42]: 89.1 µM
- TGI ([17]; read-out: pTGI (converted)): 16.2 µM
- GI50 [18]: 0.0562 µM
- CC50 [18, 42]: 81.3 µM
- TGI ([18]; read-out: pTGI (converted)): 16.2 µM
- GI50 [19]: 1.78 µM
- CC50 [19, 42]: > 100 µM
- TGI ([19]; read-out: pTGI (converted)): 67.6 µM
- GI50 [20]: 0.0246 µM
- CC50 [20, 42]: 41.7 µM
- TGI ([20]; read-out: pTGI (converted)): 0.209 µM
- GI50 [21]: 0.0513 µM
- CC50 [21, 42]: 39.8 µM
- TGI ([21]; read-out: pTGI (converted)): 10.2 µM
- GI50 [22]: 0.0355 µM
- CC50 [22, 42]: > 100 µM
- TGI ([22]; read-out: pTGI (converted)): 14.8 µM
- GI50 [23]: 0.0263 µM
- CC50 [23, 42]: 18.6 µM
- TGI ([23]; read-out: pTGI (converted)): 0.0977 µM
- GI50 [24]: 0.0191 µM
- CC50 [24, 42]: 70.8 µM
- GI50 [25]: < 0.01 µM
- CC50 [25, 42]: > 100 µM
- TGI ([25]; read-out: pTGI (converted)): 0.0457 µM
- GI50 [26]: 0.0355 µM
- CC50 [26, 42]: 37.2 µM
- TGI ([26]; read-out: pTGI (converted)): 10.7 µM
- GI50 [27]: 0.851 µM
- CC50 [27, 42]: > 100 µM
- TGI ([27]; read-out: pTGI): > 100 µM
- inhibition [28]: Dose-dependent effect
- inhibition [29]: 68%
- GI50 [30]: 0.0437 µM
- CC50 [30, 42]: > 100 µM
- TGI ([30]; read-out: pTGI (converted)): 9.12 µM
- GI50 [31]: 0.0309 µM
- CC50 [31, 42]: 93.3 µM
- TGI ([31]; read-out: pTGI (converted)): 20 µM
- GI50 [32]: 0.0144 µM
- CC50 [32, 42]: 0.0977 µM
- TGI ([32]; read-out: pTGI (converted)): 0.038 µM
- GI50 [33]: 0.0347 µM
- CC50 [33, 42]: > 100 µM
- TGI ([33]; read-out: pTGI): > 100 µM
- pIC50 [34]: 7.10
- GI50 [35]: 0.0501 µM
- CC50 [35, 42]: 42.7 µM
- TGI ([35]; read-out: pTGI (converted)): 14.5 µM
- GI50 [36]: 0.145 µM
- CC50 [36, 42]: > 100 µM
- TGI ([36]; read-out: pTGI (converted)): 26.9 µM
- GI50 [37]: 0.0288 µM
- CC50 [37, 42]: 15.5 µM
- TGI ([37]; read-out: pTGI (converted)): 0.0759 µM
- pIC50 [38]: 7.52
- GI50 [39]: 4.9 µM
- CC50 [39, 42]: > 100 µM
- TGI ([39]; read-out: pTGI (converted)): 36.3 µM
- GI50 [40]: 0.0269 µM
- TGI ([40]; read-out: pTGI (converted)): 0.0933 µM
- pIC50 [41]: 7.15

Source: ChEMBL document CHEMBL1275391, “Design, synthesis, and preclinical evaluation of new 5,6- (or 6,7-) disubstituted-2-(fluorophenyl)quinolin-4-one derivatives as potent antitumor agents” (J Med Chem, 2010)
